Measured values from ChEMBL document CHEMBL1165950, “Design and synthesis of new potent anticancer pyrazoles with high FLT3 kinase inhibitory selectivity” (Bioorg Med Chem, 2010).

What was measured:
Format in all cases: functional
SN12C [1] = assay: Cytotoxicity against human SN12C cells assessed as cell growth at 10 uM; conditions: read-out: Activity
Procedure, shortened: (§1)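 NCI-60 screen: cells grown in RPMI 1640 with 5% FBS and 2 mM L-glutamine, plated at 5000–40,000 cells/well according to doubling time, and preincubated 24 h at 37 °C, 5% CO2. The single 10 µM dose (DMSO stock) was added, then incubated 48 h. Cells were TCA-fixed and stained with 0.4% SRB, read at 515 nm, and growth % calculated against time-zero and control plates.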

SK-OV-3 = assay: Cytotoxicity against human SKOV3 cells assessed as cell growth at 0.01 uM after 48 hrs by sulforhodamine B assay; conditions: SK-OV-3, 48 h, read-out: Activity
BT-549 [2] = assay: Growth inhibition of human BT549 cells after 48 hrs by sulforhodamine B assay; conditions: BT-549, 48 h; for CC50: read-out: LC50 (the source's name)
Procedure, shortened: (§2)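 NCI five-dose SRB assay in RPMI 1640 with 5% FBS and 2 mM L-glutamine. Cells were preincubated 24 h, then exposed 48 h at 37 °C to five concentrations (10-fold or half-log serial dilutions from DMSO stocks). TCA fixation, SRB staining, and absorbance at 515 nm followed. IC50 was taken where [(Ti−Tz)/(C−Tz)]×100 = 50, with Tz as time-zero cell density.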

KM12 [3] = assay: Growth inhibition of human KM12 cells after 48 hrs by sulforhodamine B assay; conditions: KM12, 48 h; for CC50: read-out: LC50 (the source's name)
Procedure, shortened: (§3)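 NCI 60-cell screen, five-dose mode. Cells grown in RPMI 1640 with 5% FBS and 2 mM L-glutamine and plated at 5000-40,000 cells/well according to doubling time. After 24 h preincubation, a Tz plate was TCA-fixed. Five concentrations (10-fold or 1/2 log dilutions) were applied for 48 h at 37 °C. SRB staining read at 515 nm. IC50 taken from [(Ti-Tz)/(C-Tz)]×100 = 50.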

KM12 [4] = assay: Cytotoxicity against human KM12 cells assessed as cell growth at 10 uM after 48 hrs by sulforhodamine B assay; conditions: KM12, 48 h, read-out: Activity
MDA-MB-231 = assay: Cytotoxicity against human MDA-MB-231 cells assessed as cell growth at 1 uM after 48 hrs by sulforhodamine B assay; conditions: MDA-MB-231, 48 h, read-out: Activity
T47D = assay: Cytotoxicity against human T47D cells assessed as cell growth at 0.01 uM after 48 hrs by sulforhodamine B assay; conditions: read-out: Activity
HCT-15 = assay: Cytotoxicity against human HCT15 cells assessed as cell growth at 0.001 uM after 48 hrs by sulforhodamine B assay; conditions: HCT-15, 48 h, read-out: Activity
SK-MEL-2 = assay: Cytotoxicity against human SK-MEL-2 cells assessed as cell growth at 0.01 uM after 48 hrs by sulforhodamine B assay; conditions: SK-MEL-2, 48 h, read-out: Activity
HCT-116 [5] = assay: Cytotoxicity against human HCT116 cells assessed as cell growth at 0.01 uM after 48 hrs by sulforhodamine B assay; conditions: HCT-116, 48 h, read-out: Activity
EKVX = assay: Cytotoxicity against human EKVX cells assessed as cell growth at 1 uM after 48 hrs by sulforhodamine B assay; conditions: read-out: Activity
M14 = assay: Cytotoxicity against human M14 cells assessed as cell growth at 0.01 uM after 48 hrs by sulforhodamine B assay; conditions: M14, 48 h, read-out: Activity
[6] = Cytotoxicity against human […] cells assessed as cell growth at 0.001 uM after 48 hrs by sulforhodamine B assay; conditions: read-out: Activity
SN12C [7] = assay: Cytotoxicity against human SN12C cells assessed as cell growth at 0.01 uM after 48 hrs by sulforhodamine B assay; conditions: read-out: Activity
MOLT-4 = assay: Growth inhibition of human MOLT4 cells after 48 hrs by sulforhodamine B assay; conditions: MOLT-4, 48 h; procedure, shortened: as §3
HOP-92 = assay: Cytotoxicity against human HOP92 cells assessed as cell growth at 10 uM after 48 hrs by sulforhodamine B assay; conditions: HOP-92, 48 h, read-out: Activity
MDA-MB-435 = assay: Cytotoxicity against human MDA-MB-435 cells assessed as cell growth at 10 uM; conditions: read-out: Activity; procedure, shortened: as §1
NCI-H23 = assay: Cytotoxicity against human NCI-H23 cells assessed as cell growth at 0.01 uM after 48 hrs by sulforhodamine B assay; conditions: NCI-H23, 48 h, read-out: Activity
UACC-257 = assay: Cytotoxicity against human UACC257 cells assessed as cell growth at 0.001 uM after 48 hrs by sulforhodamine B assay; conditions: UACC-257, 48 h, read-out: Activity
HCT-116 [8] = assay: Cytotoxicity against human HCT116 cells assessed as cell growth at 0.001 uM after 48 hrs by sulforhodamine B assay; conditions: HCT-116, 48 h, read-out: Activity
UO-31 [9] = assay: Growth inhibition of human UO31 cells after 48 hrs by sulforhodamine B assay; conditions: UO-31, 48 h; for CC50: read-out: LC50 (the source's name); procedure, shortened: as §3
BT-549 [10] = assay: Cytotoxicity against human BT549 cells assessed as cell growth at 0.01 uM after 48 hrs by sulforhodamine B assay; conditions: BT-549, 48 h, read-out: Activity
Procedure, shortened: (§4)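 NCI-60 five-dose screen. Cells were grown in RPMI 1640 with 5% FBS and 2 mM L-glutamine, plated at 5000–40,000 cells/well and preincubated for 24 h. Time-zero plates were TCA-fixed. DMSO-solubilized drug was added at five concentrations (10-fold or ½-log serial dilutions) for 48 h at 37 °C, 5% CO2. Cells were TCA-fixed, stained with 0.4% SRB and read at 515 nm. Percent growth used time-zero, control and test absorbances.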

NCI-H322M = assay: Cytotoxicity against human NCI-H322M cells assessed as cell growth at 10 uM; conditions: read-out: Activity; procedure, shortened: as §1
SN12C [11] = assay: Cytotoxicity against human SN12C cells assessed as cell growth at 100 nM after 48 hrs by sulforhodamine B assay; conditions: read-out: Activity
CCRF-CEM = assay: Cytotoxicity against human CCRF-CEM cells assessed as cell growth at 0.01 uM after 48 hrs by sulforhodamine B assay; conditions: read-out: Activity; procedure, shortened: as §4
UACC-62 = assay: Growth inhibition of human UACC62 cells after 48 hrs by sulforhodamine B assay; conditions: UACC-62, 48 h; for CC50: read-out: LC50 (the source's name); procedure, shortened: as §3
A498 = assay: Growth inhibition of human A498 cells after 48 hrs by sulforhodamine B assay; conditions: A498, 48 h; procedure, shortened: as §2
OVCAR-5 = assay: Growth inhibition of human OVCAR5 cells after 48 hrs by sulforhodamine B assay; conditions: OVCAR-5, 48 h; for CC50: read-out: LC50 (the source's name); procedure, shortened: as §3
SN12C [12] = assay: Cytotoxicity against human SN12C cells assessed as cell growth at 1 uM after 48 hrs by sulforhodamine B assay; conditions: read-out: Activity
UO-31 [13] = assay: Cytotoxicity against human UO31 cells assessed as cell growth at 1 uM after 48 hrs by sulforhodamine B assay; conditions: UO-31, 48 h, read-out: Activity

COc1cc(C)cc(-c2nn(CC#N)cc2-c2ccc(-c3cccc(C(C)=O)c3)nc2)c1
growth at 10 µM (SN12C [1]): 40.2% | growth at 0.01 µM (SK-OV-3): 101% | GI50 (BT-549 [2]): 2.73 µM | TGI (BT-549 [2]): 15.1 µM | CC50 (BT-549 [2]): > 100 µM | GI50 (KM12 [3]): 2.23 µM | TGI (KM12 [3]): 13.9 µM | CC50 (KM12 [3]): > 100 µM | growth at 10 µM (KM12 [4]): -25% | growth at 1 µM (MDA-MB-231): 13% | growth at 0.01 µM (T47D): 93% | growth at 0.001 µM (HCT-15): 95% | growth at 0.01 µM (SK-MEL-2): 89% | growth at 0.01 µM (HCT-116 [5]): 93% | growth at 1 µM (EKVX): 24% | growth at 0.01 µM (M14): 93% | growth at 0.001 µM [6]: 100% | growth at 0.01 µM (SN12C [7]): 88% | GI50 (MOLT-4): 3.35 µM | LC50 (MOLT-4): > 100 µM | TGI (MOLT-4): > 100 µM | growth at 10 µM (HOP-92): -17% | growth at 10 µM (MDA-MB-435): -27.8% | growth at 0.01 µM (NCI-H23): 91% | growth at 0.001 µM (UACC-257): 94% | growth at 0.001 µM (HCT-116 [8]): 101% | GI50 (UO-31 [9]): 3.18 µM | TGI (UO-31 [9]): 58.2 µM | CC50 (UO-31 [9]): > 100 µM | growth at 0.01 µM (BT-549 [10]): 90% | growth at 10 µM (NCI-H322M): 64.8% | growth at 0.1 µM (SN12C [11]): 91% | growth at 0.01 µM (CCRF-CEM): 94% | GI50 (UACC-62): 4.36 µM | TGI (UACC-62): > 100 µM | CC50 (UACC-62): > 100 µM | GI50 (A498): 1.08 µM | LC50 (A498): 72.5 µM | TGI (A498): 5.14 µM | GI50 (OVCAR-5): 2.43 µM | TGI (OVCAR-5): 33.9 µM | CC50 (OVCAR-5): > 100 µM | growth at 1 µM (SN12C [12]): 39% | growth at 1 µM (UO-31 [13]): 21%

COc1cc(C)cc(-c2nn(CC#N)cc2-c2ccnc(-c3ccc(N(C)C)cc3)c2)c1
growth at 10 µM (SN12C [1]): 24.7% | growth at 0.01 µM (SK-OV-3): 102% | GI50 (BT-549 [2]): 1.62 µM | TGI (BT-549 [2]): 7.33 µM | CC50 (BT-549 [2]): > 100 µM | GI50 (KM12 [3]): 0.31 µM | TGI (KM12 [3]): 1.62 µM | CC50 (KM12 [3]): 25.5 µM | growth at 10 µM (KM12 [4]): -70% | growth at 1 µM (MDA-MB-231): -15% | growth at 0.01 µM (T47D): 104% | growth at 0.001 µM (HCT-15): 99% | growth at 0.01 µM (SK-MEL-2): 116% | growth at 0.01 µM (HCT-116 [5]): 97% | growth at 1 µM (EKVX): 28% | growth at 0.01 µM (M14): 93% | growth at 0.001 µM [6]: 104% | growth at 0.01 µM (SN12C [7]): 90% | GI50 (MOLT-4): 0.626 µM | LC50 (MOLT-4): > 100 µM | TGI (MOLT-4): > 100 µM | growth at 10 µM (HOP-92): -13% | growth at 10 µM (MDA-MB-435): -22.6% | growth at 0.01 µM (NCI-H23): 97% | growth at 0.001 µM (UACC-257): 90% | growth at 0.001 µM (HCT-116 [8]): 96% | GI50 (UO-31 [9]): 0.619 µM | TGI (UO-31 [9]): 98.7 µM | CC50 (UO-31 [9]): > 100 µM | growth at 0.01 µM (BT-549 [10]): 100% | growth at 10 µM (NCI-H322M): 41.1% | growth at 0.1 µM (SN12C [11]): 44% | growth at 0.01 µM (CCRF-CEM): 100% | GI50 (UACC-62): 0.337 µM | TGI (UACC-62): 40.7 µM | CC50 (UACC-62): > 100 µM | GI50 (A498): 0.246 µM | LC50 (A498): > 100 µM | TGI (A498): 0.818 µM | GI50 (OVCAR-5): 3.98 µM | TGI (OVCAR-5): > 100 µM | CC50 (OVCAR-5): > 100 µM | growth at 1 µM (SN12C [12]): 8% | growth at 1 µM (UO-31 [13]): 18%
